Measured values reported in ChEMBL document CHEMBL4613305, “Chiral Separation, X-ray Structure, and Biological Evaluation of a Potent and Reversible Dual Binding Site AChE Inhibitor” (ACS Med Chem Lett, 2020).

Legend:
Acetylcholinesterase [1] = molecular target: T1, Acetylcholinesterase (Homo sapiens, UniProt P22303); assay: Potency index, ratio of Ki of donepezil to Ki of compound for mixed type inhibition of human AChE using acetylthiocholineiodide as substrate measured for every 30 sec for 5 mins by Ellman's method
Acetylcholinesterase [2] = molecular target: T1, Acetylcholinesterase; assay: Inhibition of human AChE using acetylthiocholineiodide as substrate measured for every 30 sec for 5 mins by Ellman's method
Cholinesterase [3] = molecular target: T2, Cholinesterase (Homo sapiens, UniProt P06276); assay: Inhibition of human BChE using butyrylthiocholineiodide as substrate at 10 uM measured for every 30 sec for 5 mins by Ellman's method relative to control
In short: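 Single-concentration test, reported as % inhibition at 10 μM. Values are mean ± SEM of three independent experiments.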

Cholinesterase [4] = molecular target: T2, Cholinesterase; assay: Inhibition of human BChE using butyrylthiocholineiodide as substrate measured for every 30 sec for 5 mins by Ellman's method
In short: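 Values are mean ± SEM of three independent experiments.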

Acetylcholinesterase [5] = molecular target: T1, Acetylcholinesterase; assay: Mixed type inhibition of human AChE using acetylthiocholineiodide as substrate measured for every 30 sec for 5 mins by Ellman's method
[6] = Efflux ratio of apparent permeability across basolateral to apical side to apical to basolateral side in MDCK-MDR1 cells at 75 uM incubated for 2 hrs by UV-spectroscopy; format: ADME, cell-based, Canis lupus familiaris; details: dog
In short: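 MDCK-MDR1 monolayers expressing the P-gp efflux system. Apparent permeability was measured in both directions, apical→basolateral and basolateral→apical. Efflux ratio calculated as Papp BL / Papp AP. Papp values are mean ± SEM of three independent experiments.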

MDCK-MDR1 = assay: Cytotoxicity against MDCK-MDR1 cells assessed as cell viability incubated for 72 hrs by MTT assay relative to control; format: ADME, cell-based; details: Canis lupus familiaris, MDCK-MDR1, 72 h
[7] = Cytotoxicity against MDCK-MDR1 cells assessed as cell viability at 100 uM incubated for 72 hrs by MTT assay relative to control; format: ADME, cell-based, Canis lupus familiaris; details: dog, read-out: Activity
[8] = Cytotoxicity against human HepG2 cells assessed as cell viability at 20 to 100 uM incubated for 2 hrs by MTT assay relative to control; format: cell-based; details: read-out: Activity
In short: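 HepG2 human liver cancer cells were exposed to 20–100 μM for 2 h. Viability was read by MTT reduction, expressed as % of untreated control cells in DMEM. Values are mean ± SEM of six replicates. Difference from control was tested by Student's t test (p < 0.01).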

[9] = Apparent permeability across apical to basolateral side in MDCK-MDR1 cells at 75 uM incubated for 2 hrs by UV-spectroscopy; format: ADME, cell-based, Canis lupus familiaris; details: dog
In short: (§1)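 MDCK-MDR1 monolayers expressing the P-gp efflux system. Apparent permeability (Papp) was measured in both directions: apical to basolateral, and basolateral to apical. Efflux ratio = Papp BL/Papp AP. Values are mean ± SEM of three independent experiments.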

[10] = Cytotoxicity against MDCK-MDR1 cells assessed as cell viability at 100 uM incubated for 24 hrs by MTT assay relative to control; format: ADME, cell-based, Canis lupus familiaris; details: dog, read-out: Activity
[11] = Apparent permeability across basolateral to apical side in MDCK-MDR1 cells at 75 uM incubated for 2 hrs by UV-spectroscopy; format: ADME, cell-based, Canis lupus familiaris; details: dog; in short: as §1
[12] = molecular target: Cholinesterases; ACHE & BCHE (Homo sapiens) (UniProt P06276+P22303); assay: Selectivity index, ratio of IC50 for human BChE to IC50 for human AChE; format: protein assay
Cholinesterases; ACHE & BCHE (Homo sapiens), sequence (P06276 whole entry, looked up): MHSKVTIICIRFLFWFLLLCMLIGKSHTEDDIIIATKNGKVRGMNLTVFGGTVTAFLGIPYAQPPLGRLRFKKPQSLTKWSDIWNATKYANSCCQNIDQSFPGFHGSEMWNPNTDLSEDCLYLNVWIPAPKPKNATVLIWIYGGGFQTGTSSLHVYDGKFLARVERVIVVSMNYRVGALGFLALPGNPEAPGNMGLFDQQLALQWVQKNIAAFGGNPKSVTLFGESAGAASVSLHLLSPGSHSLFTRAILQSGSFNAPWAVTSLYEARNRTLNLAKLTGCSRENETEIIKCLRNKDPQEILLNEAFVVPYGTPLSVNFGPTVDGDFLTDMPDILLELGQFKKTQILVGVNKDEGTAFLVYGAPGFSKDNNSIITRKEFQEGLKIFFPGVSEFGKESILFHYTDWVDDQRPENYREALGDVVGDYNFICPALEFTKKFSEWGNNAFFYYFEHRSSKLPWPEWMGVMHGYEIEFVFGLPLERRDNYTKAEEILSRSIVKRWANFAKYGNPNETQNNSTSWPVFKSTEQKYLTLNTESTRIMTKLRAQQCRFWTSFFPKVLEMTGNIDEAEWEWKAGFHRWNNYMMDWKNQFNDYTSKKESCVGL
Cholinesterases; ACHE & BCHE (Homo sapiens), sequence (P22303 whole entry, looked up): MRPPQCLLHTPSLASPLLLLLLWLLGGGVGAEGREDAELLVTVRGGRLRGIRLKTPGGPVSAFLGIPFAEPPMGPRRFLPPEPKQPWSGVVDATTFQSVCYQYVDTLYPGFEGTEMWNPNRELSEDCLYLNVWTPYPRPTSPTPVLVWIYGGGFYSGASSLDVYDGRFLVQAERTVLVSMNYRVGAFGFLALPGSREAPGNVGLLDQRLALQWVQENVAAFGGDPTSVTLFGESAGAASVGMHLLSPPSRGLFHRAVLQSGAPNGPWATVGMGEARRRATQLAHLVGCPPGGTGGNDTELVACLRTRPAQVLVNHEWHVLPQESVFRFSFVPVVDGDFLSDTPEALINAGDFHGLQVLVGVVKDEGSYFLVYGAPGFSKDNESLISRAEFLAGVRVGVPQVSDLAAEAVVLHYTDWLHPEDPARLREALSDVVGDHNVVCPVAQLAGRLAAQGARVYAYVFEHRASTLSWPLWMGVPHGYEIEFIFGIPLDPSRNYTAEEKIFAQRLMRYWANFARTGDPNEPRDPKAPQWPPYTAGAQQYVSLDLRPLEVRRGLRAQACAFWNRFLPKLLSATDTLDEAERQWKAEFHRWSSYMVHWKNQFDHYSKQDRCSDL

T2 sequence (P06276 whole entry): as the sequence (P06276 whole entry, looked up) above
T1 sequence (P22303 whole entry): as the sequence (P22303 whole entry, looked up) above

## COc1cc2cc(NC(=O)[C@H]3CCC[C@@H](NCc4ccccc4)C3)c(=O)oc2cc1OC (racemic) [listing 1 of 2 here]
Acetylcholinesterase [1]
  Ratio Ki: 4

## COc1cc2cc(NC(=O)C3CCN(Cc4ccccc4)CC3)c(=O)oc2cc1OC
Acetylcholinesterase [2]
  IC50: 223 nM
Cholinesterase [3]
  inhibition: 21%

## COc1cc2cc(NC(=O)CCCNCc3ccccc3)c(=O)oc2cc1OC
Acetylcholinesterase [2]
  IC50: 748 nM
Cholinesterase [4]
  IC50: 181 nM

## COc1cc2cc(NC(=O)[C@H]3CCC[C@@H](NCc4ccccc4)C3)c(=O)oc2cc1OC
Acetylcholinesterase [5]
  Ki: 93.4 nM
Acetylcholinesterase [2]
  IC50: 380 nM
Cholinesterase [4]
  IC50: 2330 nM

## CN1C(=O)CN=C(c2ccccc2)c2cc(Cl)ccc21 [DIAZEPAM]
[6]
  efflux ratio at 2 h, 75 µM: 0.7

## COc1cc2cc(NC(=O)[C@H]3CCC[C@@H](NCc4ccccc4)C3)c(=O)oc2cc1OC (racemic) [listing 2 of 2 here]
MDCK-MDR1
  IC50: 30000 nM
Acetylcholinesterase [5]
  Ki: 46.6 nM
Acetylcholinesterase [2]
  IC50: 36.5 nM
Cholinesterase [4]
  IC50: 6250 nM
[7]
  viability at 72 h, 100 µM: 37%
[8]
  viability at 2 h, up to 100 µM: 80 to 90%
[9]
  Papp A→B at 2 h, 75 µM: 37 ×10⁻⁶ cm/s
[10]
  viability at 24 h, 100 µM: 60%
[6]
  efflux ratio at 2 h, 75 µM: 0.22
[11]
  Papp B→A at 2 h, 75 µM: 8.4 ×10⁻⁶ cm/s

## COc1cc2cc(NC(=O)[C@@H]3CCC[C@H](NCc4ccccc4)C3)c(=O)oc2cc1OC
Acetylcholinesterase [5]
  Ki: 19.1 nM
Acetylcholinesterase [2]
  IC50: 19.2 nM
Cholinesterase [4]
  IC50: 14100 nM
[12]
  Ratio IC50: 730
